# hERG rescue – compounds protecting human hERG from proarrhythmic drug block | CHO-hERG, FluxOR thallium flux, dofetilide IC70 present | activation (rescue from dofetilide block), less the hit threshold, % at 10 µM | 310,000 compounds, 0.51% hits;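 active = activation above the mean of controls blocked by dofetilide plus 5 SD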;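 also: thallium influx through hERG after potassium depolarization seen as dye fluorescence rise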
# Kir21 block – inhibitors of mouse Kir2.1 inward-rectifier potassium channel. P35561. B-score at 10 µM. HEK293-Kir2.1, FluxOR thallium flux fluorescence; active compounds read low. 310,000 compounds, 0.85% hits;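 active = fluorescence ratio B-score at or below minus 3 SD of library scores, with starting-brightness B-score within 2 SD, cut at about -4.2 in these data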;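 also: channel flux triggered by added potassium and thallium sulfate stimulus; B-score of peak minus minimum fluorescence over baseline after thallium stimulus; more negative B-score means stronger Kir2.1 block with less thallium influx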
# KCNQ1 act – potentiators or activators of human KCNQ1 potassium channel; P51787; CHO-K1 KCNQ1, thallium flux FluxOR fluorescence; active compounds read high; B-score at 10 µM; 310,000 compounds, 0.35% hits; AID 2648;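 active = fluorescence ratio B-score, a plate-corrected score, at least three library SD, with initial intensity B-score within 5 SD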
#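 Assay system: CHO-K1 cells stably expressing KCNQ1; Medium: assay buffer with matched DMSO; Also added: K+/Tl+ depolarizing stimulus; Dosing: single dose; Timing: dye 90 min, compound 20 min, room temperature; Measured by: kinetic FluxOR thallium fluorescence, 10-s 1-Hz baseline, 110-s post-stimulus read; Read-out: peak-minus-minimum fluorescence over initial fluorescence, negative-control normalized, B-scored.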
# KCNK9 block – blocks the human KCNK9 two-pore domain potassium channel. HEK293 KCNK9, FluxOR thallium flux fluorescence; active compounds read low. Q9NPC2. 310,000 compounds, 1.2% hits. AID 488922. B-score at 10 µM;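 active = ratio B-score over 3 SD below the library mean, with starting fluorescence within 5 SD of its mean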;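 also: negative B-score means less thallium flux so channel inhibition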
# Target sequence (Q9NPC2 whole entry, looked up, the tested form may be a part): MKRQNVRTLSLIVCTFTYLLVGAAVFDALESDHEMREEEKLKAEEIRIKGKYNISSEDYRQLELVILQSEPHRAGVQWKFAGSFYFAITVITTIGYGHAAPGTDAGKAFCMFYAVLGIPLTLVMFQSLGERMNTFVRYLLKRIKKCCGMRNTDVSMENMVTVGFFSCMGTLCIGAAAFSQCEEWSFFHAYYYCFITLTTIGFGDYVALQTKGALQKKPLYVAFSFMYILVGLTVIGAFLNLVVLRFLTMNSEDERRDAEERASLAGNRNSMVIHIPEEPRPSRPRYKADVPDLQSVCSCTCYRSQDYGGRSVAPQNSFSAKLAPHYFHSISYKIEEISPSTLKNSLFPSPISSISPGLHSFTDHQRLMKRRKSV
# KCNQ1 inh – inhibitors of human KCNQ1 potassium channel; P51787; CHO-K1 KCNQ1, FluxOR thallium flux fluorescence; active compounds read high; B-score at 10 µM; 310,000 compounds, 1.3% hits; AID 2642;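 active = compounds whose thallium flux B-score, printed positive for inhibition, exceeds three library SD while starting fluorescence stays within three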;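 also: channel opened by potassium depolarization with thallium stimulus after 20 min compound exposure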
# KCNK3 inh – human KCNK3 channel inhibition, primary screen; O14649; CHO-KCNK3 thallium flux, FluxOR fluorescence; active compounds read low; B-score at 10 µM; 340,000 compounds, 0.84% hits; AID 602410;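 active = B-score under library mean minus 4 SD, starting fluorescence ratio at most library mean plus 5 SD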;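 also: more negative B-score means stronger inhibition of thallium flux through KCNK3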
# Starred values were filed as active, the others as inactive; i = inactive; / = no result shown. In the library only some 3.7% were active in any assay of this set; here they are far more common.
SMILES,hERG rescue,Kir21 block,KCNQ1 act,KCNK9 block,KCNQ1 inh,KCNK3 inh
CCCN(CCC)c1nc2ccccc2nc1C(C#N)C(=O)OC(C)COC (stereo not drawn),-9,-1.6,i,i,8*,/
O=C1c2ccccc2NC(c2cccc([N+](=O)[O-])c2)N1CCc1ccccc1 (stereo not drawn),-9,0.39,i,-6.6*,i,i
C=CC[C@@H](CC(=O)N(CCO)Cc1ccccc1)C(=O)NCCOC(=O)[C@H](CC=C)CC(=O)OC(C)(C)C,/,/,/,/,/,i
O=C(CCn1c(=O)oc2ccccc21)Nc1nc2ccccc2s1,-11,0.02,i,-7.2*,i,i
Cc1ccc(NC(=O)NNC(=O)COc2ccc(Cl)cc2)cc1,-5,1.8,i,i,i,i
Cc1ccc(NC(=O)c2c([N+](=O)[O-])c(C(C)(C)C)nn2C)cc1,24*,1.5,i,i,i,i
Cc1ccccc1OCC(=O)NCCC1=CCCCC1,-6,-5.4*,i,i,i,i
COc1cc(NC(=O)c2ccc(C(C)(C)C)cc2)c(OC)cc1NC(=O)CN1CCCCC1,-17,0.66,i,i,i,i
COC(=O)c1cc(=O)n(Cc2ccc(OC)c(OC)c2)c(=Nc2ccc(F)cc2)s1,-9,0.47,i,i,6*,i
O=C(Nc1cccc2c1C(=O)NC2=O)c1cccnc1Cl,6.1*,-0.66,i,i,i,i
CC[C@]12C(=O)N(C)C[C@H]([C@@H]3C(=O)N(C)C(=O)[C@@H]31)N2C(=O)c1ccc(Cl)cc1,/,/,/,/,/,i
Cc1ccc(C)c(N2CCN(C(=O)CCc3nc(-c4ccccc4C)no3)CC2)c1,/,/,/,/,/,-9.2*
COc1cc(C2C(C(=O)c3ccc(C)o3)=C(O)C(=O)N2CCN2CCOCC2)ccc1OCCC(C)C (stereo not drawn),-8,-1.2,i,i,i,i
O=C(NC(=S)NNC(=O)c1cccs1)c1ccccc1,-12,-0.3,i,i,6*,i
O=S(=O)(NCCc1ccccc1)c1ccc(Br)s1,-6,-4.2*,i,i,i,i
CCCCN(CCCC)c1nc2ccccc2nc1C(C#N)C(=O)NCCCOC (stereo not drawn),-19,-1.6,i,i,15*,i
Cc1ccc(C(NC(=O)C2CCCCC2)c2c(O)ccc3ccccc23)cc1 (stereo not drawn),-16,0.76,i,i,9*,i
NNC(=O)C(=O)/C=C1\NC2(CCCC2)Cc2ccccc21,-8,-0.25,i,i,i,i
CCOC(=O)/C(C#N)=C/C=C1\C=Cc2ccccc2N1CC,-6,0.44,i,i,i,i
COc1ccc(OC)c(NC(=O)C(=O)NNC(=O)COc2ccc(Br)cc2C)c1,104*,2.1,66*,i,i,i
Cc1nc(NCCc2ccc(F)cc2)c2nnn(Cc3ccccc3)c2n1,-2,0.3,i,i,i,i
Cc1cccc(C(=O)NC(=S)NNC(=O)c2cccs2)c1,-2,0.03,8*,i,i,i
Cc1ccccc1OCC(=O)Nc1cccc(C(=O)O)c1,5.5*,1.5,i,i,i,i
Cc1cccc(C)c1NC(=O)C(NC=O)c1ccc(Cl)cc1 (stereo not drawn),-7,1.2,i,i,i,i
CN1C(=O)C2(OCC(C)([N+](=O)[O-])CO2)c2ccccc21 (stereo not drawn),8.6*,1.5,i,i,i,i
SMILES,hERG rescue,Kir21 block,KCNQ1 act,KCNK9 block,KCNQ1 inh,KCNK3 inh
COc1ccc(C(CCNCc2ccc(F)cc2)c2ccc(F)cc2)cc1 (stereo not drawn),-15,-5*,i,i,i,i
Cc1c(NC(=O)C(C)OC(=O)c2cccnc2Cl)c(=O)n(-c2ccccc2)n1C (stereo not drawn),/,/,/,/,/,i
CCn1ccnc1CN1CCc2c([nH]c3ccccc23)C1C(C)(C)C (stereo not drawn),-15,-7.7*,i,i,i,i
CCCn1c(NCc2c[nH]c3ccccc23)nc2ccccc21,-15,-7.4*,i,i,i,i
COc1cccc(NC(=O)c2cncs2)c1,5.0*,1.8,14*,i,i,i
COc1ccc(N(Cc2cc3cc(OC)ccc3[nH]c2=O)S(=O)(=O)c2ccc(NC(C)=O)cc2)cc1,-23,-0.5,i,i,i,i
COc1ccc(CCNC(=O)[C@@H](NC(=O)N2CC(=O)Nc3ccccc32)C(C)C)cc1OC,-7,-0.32,i,i,i,i
COc1ccc(OC(C)C(=O)NCCC2=CCCCC2)cc1 (stereo not drawn),-6,-6.4*,i,i,i,i
CCOC(=O)C1NC(=O)CC1c1ccccc1 (stereo not drawn),-9,-0.47,i,i,i,i
CCN(CC)CC#CCOC(c1ccccc1)c1ccccc1,-22,-3,i,i,i,i
CCn1c(CCNC(=O)c2ccc(C)cc2)nnc1SCc1ccc(Cl)c(Cl)c1,-5,-3.5,i,i,i,i
c1ccc(OCc2nc3c4c(ncn3n2)-c2ccccc2CC42CCCC2)cc1,-6,1,i,i,i,i
C=CCN1C=CC(=CC=C(C#N)C#N)C=C1,-11,-3.1,i,i,7*,i
CCc1ccc(NC(=O)C2=CC(c3ccc(OC)cc3)=NS(=O)(=O)N2C)cc1,-11,-0.37,i,-7.6*,i,i
COc1ccc(CN2C(=O)c3ccccc3C(/C=N\OCc3ccc(F)cc3)C2=O)cc1 (stereo not drawn),-13,0.26,i,i,10*,i
Cc1ccccc1N=C(NO)c1nonc1N,-2,1.9,i,i,i,i
O=C(CSc1ncnc2c1cnn2-c1ccc(Cl)cc1)NCc1ccc2c(c1)OCO2,4.7*,0.15,i,i,i,i
COc1ccc(S(=O)(=O)NCCCn2ccnc2)cc1Cl,-13,-3,i,i,i,i
CC1Cc2ccccc2N1C(=S)NC(=O)c1ccco1 (stereo not drawn),6.7*,-0.25,i,i,i,i
CCNc1nc(NC(C)C)nc(NS(=O)(=O)c2ccc(C)cc2)n1,-4,0.81,i,i,i,i
Cc1ccc(NC(=O)c2ccc(S(=O)(=O)N3CCCC3)cc2)nc1,-11,-0.03,i,i,i,i
N#CCCN(C1CCCCC1)S(=O)(=O)c1cccc2nsnc12,-9,-1.6,i,i,i,i
O=C(NN1C(=O)C2C(c3ccccc3)C=CC(c3ccccc3)C2C1=O)c1ccccc1 (stereo not drawn),8.6*,0.17,i,-7.8*,i,i
Cc1ccc(C)c(SCc2noc(C(=O)NC(C)C)c2C(=O)O)c1,0,-0.77,9*,i,i,i
COc1ccc(C(=O)NC(C)CCc2ccccc2)cc1 (stereo not drawn),-2,1.5,i,i,i,i

# Bioassay records: PubChem BioAssay, Johns Hopkins Ion Channel Center
